According to the RNAGym collection of RNA variant scans (doi:10.1126/science.aae0568):
This sample holds only a part of the variants without activity.

B1: tRNA (parent)
chain: GUUCCGUUGGCGUAAUGGUAACGCGUCUCCCUCCUAAGGAGAAGACUGCGGGUUCGAGUCCCGUACGGAACG

Variants of: B1
Experiment: yeast fitness relative to wild type (ratio to wild type); higher = fitter; tRNA-Arg(CCU), competitive growth, 37 C, YPD
Outline: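 Changes in genotype frequencies gave Darwinian fitness relative to wild type. Frequencies were read by 100-nucleotide paired-end sequencing of gene amplicons before and after pooled Saccharomyces cerevisiae strains, carrying tRNA-Arg(CCU) gene variants at the native locus, were competed in YPD at 37°C for 24 hours in six replicates. A genotype was kept only with ≥ 100 starting reads, and estimates < 0.5 were set to 0.5.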

Row | Variant | yeast fitness
1 | U7A A15G G23C C33G G63A | ≤ 0.5
2 | U7A A15U A36C A37U A43C C46U C49G G50A | ≤ 0.5
3 | U7A A15U A40G | ≤ 0.5
4 | U7A A15U A40G G48A G68C | ≤ 0.5
5 | U7A A15U U54C | ≤ 0.5
6 | U7A A20C A21G G23A | 0.65
7 | U7A A20C C29U C33G | 0.638
8 | U7A A20C G25A G68C | ≤ 0.5
9 | U7A A20G C31U A57C G67C | ≤ 0.5
10 | U7A A20G C46G G67C A69C | ≤ 0.5
11 | U7A A20G G23A G44A G52C | ≤ 0.5
12 | U7A A20G G23A U26G C66A | ≤ 0.5
13 | U7A A20G G23C C29G G51A G56U | ≤ 0.5
14 | U7A A20G G41A A42C G50C A70G | ≤ 0.5
15 | U7A A21C U32C G48C C60A | ≤ 0.5
16 | U7A A36C | 0.512
17 | U7A A36C G51C G63A | ≤ 0.5
18 | U7A A36G A40G G56C C62A | ≤ 0.5
19 | U7A A36G C60A | 0.533
20 | U7A A37G A43G U53A G58C C66G | ≤ 0.5
21 | U7A A40C C60A | 0.543
22 | U7A A40G | 0.73
23 | U7A A42C | 0.775
24 | U7A A42G C55G A57C | ≤ 0.5

Row | Variant | yeast fitness
25 | U7A A42G G52C G56A | ≤ 0.5
26 | U7A A42U A45G | ≤ 0.5
27 | U7A A42U A45G A57C A69U | ≤ 0.5
28 | U7A A43G | 0.679
29 | U7A A69C | 0.794
30 | U7A C11A G18A C31U C34U U47C C49A G56A A57U | ≤ 0.5
31 | U7A C11G A36U A57C | ≤ 0.5
32 | U7A C11G C27U A37C G51C G67U | 0.504
33 | U7A C11U A36U | ≤ 0.5
34 | U7A C11U A36U A57C | ≤ 0.5
35 | U7A C11U A65U | 0.682
36 | U7A C22A C31G U32G A42G G52A | ≤ 0.5
37 | U7A C24G C29G C30U A40C A65U | 0.59
38 | U7A C24U U47C | 0.566
39 | U7A C27A C66U | ≤ 0.5
40 | U7A C27U A57U A65C | ≤ 0.5
41 | U7A C27U C29U G58A G68A | ≤ 0.5
42 | U7A C27U C55U | ≤ 0.5
43 | U7A C27U G52C G68C | ≤ 0.5
44 | U7A C29A | 0.73
45 | U7A C29A A65C | ≤ 0.5
46 | U7A C29A G50C U54C | ≤ 0.5
47 | U7A C29A U47C G58A C61G A70U | 0.588
48 | U7A C29U A57C | ≤ 0.5

Row | Variant | yeast fitness
49 | U7A C30G A57U G58A | ≤ 0.5
50 | U7A C30U C33U C46U | ≤ 0.5
51 | U7A C31U | 0.683
52 | U7A C33A G50A C61G | ≤ 0.5
53 | U7A C34A G44A C46U A70C | ≤ 0.5
54 | U7A C34G C66U | ≤ 0.5
55 | U7A C34G U53C | 0.726
56 | U7A C46A G68U | ≤ 0.5
57 | U7A C55A A65C | ≤ 0.5
58 | U7A C55U C61A | 0.508
59 | U7A C61A | 0.603
60 | U7A C62G | 0.63
61 | U7A G9A U13A A43G G56A | ≤ 0.5
62 | U7A G9C A14G G17C G48A | ≤ 0.5
63 | U7A G9C G12A G17C G48A | ≤ 0.5
64 | U7A G9C G17C C29G C33G G41C C66U | ≤ 0.5
65 | U7A G9C G17C C34A G44A C46U G68A | ≤ 0.5
66 | U7A G9C G17C G48A G63A | 0.584
67 | U7A G10A A14G G41C A42U C46A C61G | ≤ 0.5
68 | U7A G10A A37G G41C A42U C46A C61G | 0.738
69 | U7A G10A C60U | 0.607
70 | U7A G10A G41C A42U C46A | ≤ 0.5
71 | U7A G10A G41U C49U | 0.615
72 | U7A G10C C22U C27G C61A C62U A65U A69C | ≤ 0.5

Row | Variant | yeast fitness
73 | U7A G12A C27A | ≤ 0.5
74 | U7A G12A C49U C62G | ≤ 0.5
75 | U7A G12A G18U C31U C49G | ≤ 0.5
76 | U7A G12A U64A | ≤ 0.5
77 | U7A G12C A20G C34U C49G | ≤ 0.5
78 | U7A G17A | 0.731
79 | U7A G17A C29U | ≤ 0.5
80 | U7A G17A C30A A65C | ≤ 0.5
81 | U7A G17C C24G C29A G58C A69C | ≤ 0.5
82 | U7A G18A C29G A37G C60A C62G | ≤ 0.5
83 | U7A G18C C22U C24U C60U | ≤ 0.5
84 | U7A G23A A42G C62U | ≤ 0.5
85 | U7A G23C C31U | ≤ 0.5
86 | U7A G23C C33G C46U U64C | 0.579
87 | U7A G25U U32A G41A C61U | 0.589
88 | U7A G39C A43C G44C U47C C61U | ≤ 0.5
89 | U7A G41C U54A | 0.588
90 | U7A G44C G63A | ≤ 0.5
91 | U7A G52A | 0.582
92 | U7A G52C G56A | 0.554
93 | U7A G56A | 0.673
94 | U7A G67U | 0.771
95 | U7A U8A G10C C27G C34G A45C G68U | ≤ 0.5
96 | U7A U8A G25A G67C | ≤ 0.5

Row | Variant | yeast fitness
97 | U7A U8C C29U | ≤ 0.5
98 | U7A U8G A69C | ≤ 0.5
99 | U7A U16A A21G C29G C34A A65U C66U | ≤ 0.5
100 | U7A U16C A21U U26A | 0.537
101 | U7A U16C A65U | 0.688
102 | U7A U16C C24G C30G A36U | ≤ 0.5
103 | U7A U16C G17A C29U C31A G58A | ≤ 0.5
104 | U7A U19C C27G A43U U47A A65U G67C | ≤ 0.5
105 | U7A U19G A70G | ≤ 0.5
106 | U7A U26C U64A | ≤ 0.5
107 | U7A U26G U32G A42U A45G A69U | ≤ 0.5
108 | U7A U28A U32G G50C U54C | ≤ 0.5
109 | U7A U32A | 0.588
110 | U7A U32C | 0.764
111 | U7A U32G C33A C62G C66U | ≤ 0.5
112 | U7A U32G C33G A70U | ≤ 0.5
113 | U7A U47A | 0.643
114 | U7A U47G | 0.557
115 | U7C A14C A65G A70C | ≤ 0.5
116 | U7C A14C C30G A40C A43U C55U | 0.64
117 | U7C A14G A20C A57G | ≤ 0.5
118 | U7C A14G A43G A69C | ≤ 0.5
119 | U7C A14G A43U C49G | ≤ 0.5
120 | U7C A14G C33G G68C | ≤ 0.5

Row | Variant | yeast fitness
121 | U7C A14U G68A | ≤ 0.5
122 | U7C A15G G18C | ≤ 0.5
123 | U7C A15U A69U | 0.527
124 | U7C A15U C29A G38C | ≤ 0.5
125 | U7C A15U C34A G39C A40C G56C C61G C62G G68C | ≤ 0.5
126 | U7C A20G C24U C49A G67C | ≤ 0.5
127 | U7C A20U A40C C46U C55G A70U | 0.582
128 | U7C A20U C29U C30G C34A U35A C66A | ≤ 0.5
129 | U7C A21G | 0.761
130 | U7C A21G A42U G58A | 0.552
131 | U7C A21U C30U C33G A70U | ≤ 0.5
132 | U7C A37C A40C A45U A57C A70C | ≤ 0.5
133 | U7C A37C C60G A65U A70C | 0.569
134 | U7C A37C C60G G63A A65U A70C | ≤ 0.5
135 | U7C A37G C49A | ≤ 0.5
136 | U7C A40G A42G G48A G56C | ≤ 0.5
137 | U7C A42U A70U | 0.584
138 | U7C A43G U47C U59C | ≤ 0.5
139 | U7C A45C A70G | ≤ 0.5
140 | U7C A57U | 0.749
141 | U7C C11A | 0.556
142 | U7C C11A C27G A57G | ≤ 0.5
143 | U7C C11A C30G C66U A69U | ≤ 0.5
144 | U7C C11G U32G | ≤ 0.5

Row | Variant | yeast fitness
145 | U7C C11U A37C | ≤ 0.5
146 | U7C C22A A45C C46U | ≤ 0.5
147 | U7C C22G C24A G25C C66G | ≤ 0.5
148 | U7C C22U C29G G56A A70U | ≤ 0.5
149 | U7C C24G | 0.645
150 | U7C C27U | 0.875
151 | U7C C27U A43U C61U | ≤ 0.5
152 | U7C C29A A65G | ≤ 0.5
153 | U7C C29G | 0.677
154 | U7C C29U | 0.754
155 | U7C C30U | 0.826
156 | U7C C30U C34A C46U G58A A65U | ≤ 0.5
157 | U7C C30U C61A | ≤ 0.5
158 | U7C C31G A45U | ≤ 0.5
159 | U7C C31G C33A C66A | ≤ 0.5
160 | U7C C31U A57U A69C | ≤ 0.5
161 | U7C C33A A40U A57C | 0.662
162 | U7C C33G | 0.58
163 | U7C C33G A37G A70G | ≤ 0.5
164 | U7C C33G A40G | ≤ 0.5
165 | U7C C33U G67A | ≤ 0.5
166 | U7C C34U A45C C60G A65C | ≤ 0.5
167 | U7C C34U C49A G56C C62A A65C | ≤ 0.5
